ChEMBL document CHEMBL4715802, “Novel Irreversible Agonists Acting at the A Adenosine Receptor” (J Med Chem, 2016)
Calls of active or inactive are those of the source. No cut-off for these calls is given here.

How the values were obtained:
Flp-In-CHO [1] = test: Stimulation of ERK1/2 phosphorylation in Flp-In-CHO cells incubated for 5 mins; format: cell-based; details: Cricetulus griseus
In short: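 A1AR-FlpInCHO cells were seeded at 4×10^4/well and serum-starved for about 18 h. Cells were stimulated with agonist for 5 min at 37°C, then lysed, and pERK1/2 was detected by SureFire. […] Curves were fitted for pEC50 and Emax. Three experiments in duplicate.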

[2] = target: T1, Adenosine receptor A1 (Homo sapiens) (UniProt P30542); test: Irreversible agonist activity at human adenosine A1 receptor expressed in Flp-In-CHO cells assessed as induction of positive change of cellular impedance at 1 uM incubated for 2 hrs by xCELLigence real-time cell analysis; format: cell-based; details: filed as agonist
T1 sequence (whole entry): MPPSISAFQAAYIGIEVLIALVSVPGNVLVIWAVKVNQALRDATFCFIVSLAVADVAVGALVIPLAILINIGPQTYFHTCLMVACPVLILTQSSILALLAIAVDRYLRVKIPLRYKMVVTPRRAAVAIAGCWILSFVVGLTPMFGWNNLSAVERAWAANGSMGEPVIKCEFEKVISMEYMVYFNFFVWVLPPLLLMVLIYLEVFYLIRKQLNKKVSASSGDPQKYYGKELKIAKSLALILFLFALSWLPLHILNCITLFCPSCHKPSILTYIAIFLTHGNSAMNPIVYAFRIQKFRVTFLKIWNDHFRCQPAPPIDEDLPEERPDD
In short: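 A1AR-FlpInCHO cells were serum-starved for about 18 h and equilibrated for at least 1 h at 37°C. 1 µM agonist or vehicle was added and impedance was recorded at 15 s intervals. […] Three experiments in duplicate.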

Adenosine receptor A1 [3] = target: T2, Adenosine receptor A1 (Homo sapiens, UniProt P30542); test: Irreversible agonist activity at human adenosine A1 receptor expressed in Flp-In-CHO cells assessed as stimulation of ERK1/2 phosphorylation incubated for 5 mins; format: cell-based
T2 sequence (P30542 whole entry): T1 sequence (whole entry)

Adenosine receptor A2a = Adenosine receptor A2a (Homo sapiens, UniProt P29274); test: Irreversible agonist activity at human adenosine A2A receptor expressed in Flp-In-CHO cells assessed as effect on forskolin-induced cAMP accumulation incubated for 30 mins by LANCE cAMP detection assay; format: functional, cell-based
Chain of Adenosine receptor A2a (P29274 whole entry): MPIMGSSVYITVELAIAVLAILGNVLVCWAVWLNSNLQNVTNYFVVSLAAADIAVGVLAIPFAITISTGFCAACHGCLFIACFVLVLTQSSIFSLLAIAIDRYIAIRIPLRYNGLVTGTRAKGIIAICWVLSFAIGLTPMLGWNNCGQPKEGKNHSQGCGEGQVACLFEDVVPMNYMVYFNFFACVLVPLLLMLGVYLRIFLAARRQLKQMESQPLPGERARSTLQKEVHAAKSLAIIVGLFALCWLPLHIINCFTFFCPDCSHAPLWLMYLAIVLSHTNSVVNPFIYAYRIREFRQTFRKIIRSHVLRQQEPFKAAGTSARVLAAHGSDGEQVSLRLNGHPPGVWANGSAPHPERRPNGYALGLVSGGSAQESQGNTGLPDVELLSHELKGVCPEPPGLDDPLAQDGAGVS

Adenosine receptor A1 [4] = target: T2, Adenosine receptor A1; test: Irreversible agonist activity at human adenosine A1 receptor expressed in Flp-In-CHO cells assessed as effect on forskolin-induced cAMP accumulation incubated for 30 mins by LANCE cAMP detection assay; format: functional, cell-based
In short: (§1)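 For Gi/o-coupled A1 or A3 FlpInCHO cells, cells were preincubated for 30 min at 37°C in stimulation buffer containing 10 µM rolipram. Agonist (10 pM–10 µM) was then added with 3 µM forskolin for 30 min at 37°C. The reaction was stopped with ethanol, cells were lysed, and cAMP was read by LANCE TR-FRET. Three to four experiments in duplicate.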

Adenosine receptor A3 = target: T3, Adenosine receptor A3 (Homo sapiens, UniProt P0DMS8); test: Irreversible agonist activity at human adenosine A3 receptor expressed in Flp-In-CHO cells assessed as effect on forskolin-induced cAMP accumulation incubated for 30 mins by LANCE cAMP detection assay; format: functional, cell-based
T3 sequence (P0DMS8 whole entry): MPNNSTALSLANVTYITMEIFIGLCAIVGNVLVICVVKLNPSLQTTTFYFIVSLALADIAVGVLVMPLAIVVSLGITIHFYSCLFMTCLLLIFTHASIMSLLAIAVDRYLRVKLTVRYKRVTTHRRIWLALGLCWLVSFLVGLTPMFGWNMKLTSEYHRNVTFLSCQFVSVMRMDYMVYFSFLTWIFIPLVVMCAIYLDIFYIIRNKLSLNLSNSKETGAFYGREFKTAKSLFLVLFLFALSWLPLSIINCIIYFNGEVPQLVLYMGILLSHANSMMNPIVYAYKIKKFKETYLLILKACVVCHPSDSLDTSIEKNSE
In short: as §1, with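 “TR-FRET. […]” for “TR-FRET.”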

[5] = target: T1, Adenosine receptor A1 (Homo sapiens); test: Irreversible agonist activity at human adenosine A1 receptor expressed in Flp-In-CHO cells assessed as induction of positive change of cellular impedance at 1 uM incubated for 1.5 hrs followed by addition of 1 uM A1AR selective antagonist SLV320 by xCELLigence real-time cell analysis; format: cell-based; details: filed as agonist
In short: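 A1AR-FlpInCHO cells were seeded at 4×10^4/well, serum-starved for about 18 h, and equilibrated in the impedance reader for at least 1 h at 37°C. Cells were exposed to 1 µM agonist and impedance was recorded every 15 s. After about 1.5–1.7 h, 1 µM SLV320 was added and recording continued. […] Three experiments in duplicate.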

Adenosine receptor A2b = target: T4, Adenosine receptor A2b (Homo sapiens, UniProt P29275); test: Irreversible agonist activity at human adenosine A2B receptor expressed in Flp-In-CHO cells assessed as effect on forskolin-induced cAMP accumulation incubated for 30 mins by LANCE cAMP detection assay; format: functional, cell-based
T4 sequence (P29275 whole entry): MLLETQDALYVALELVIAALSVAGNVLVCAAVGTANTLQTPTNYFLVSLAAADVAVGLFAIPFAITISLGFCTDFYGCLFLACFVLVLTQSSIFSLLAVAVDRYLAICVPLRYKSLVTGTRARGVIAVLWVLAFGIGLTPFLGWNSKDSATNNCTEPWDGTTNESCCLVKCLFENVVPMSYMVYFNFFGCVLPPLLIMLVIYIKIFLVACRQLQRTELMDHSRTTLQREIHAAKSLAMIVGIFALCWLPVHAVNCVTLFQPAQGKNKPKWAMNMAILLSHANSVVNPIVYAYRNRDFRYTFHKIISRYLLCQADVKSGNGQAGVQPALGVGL
In short: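 A2BAR-FlpInCHO cells in stimulation buffer with rolipram were exposed to agonist with no preincubation, then stopped with ethanol, lysed, and cAMP was detected by LANCE. Three to four experiments in duplicate.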

Flp-In-CHO [6] = test: Effect on forskolin-induced cAMP accumulation in Flp-In-CHO cells incubated for 30 mins by LANCE cAMP detection assay; format: functional, cell-based; details: Cricetulus griseus
[7] = target: T1, Adenosine receptor A1 (Homo sapiens); test: Binding affinity to human adenosine A1 receptor expressed in Sf9 cells assessed protein melting temperature at 10 uM incubated for 30 mins by Thermo-fluor assay; format: cell membranes; details: Cell membrane, filed as agonist
In short: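 Human A1AR was purified from Sf9 cells in LMNG/CHS. 0.2 µg receptor was incubated with 10 µM compound for 20 h at 4°C in HEPES pH 7.5 buffer with ADA. CPM dye at 10 µM final was added for 30 min at rt. The sample was heated from 4 to 80°C in 3° steps, holding 90 s each, and fluorescence was read at 380/470 nm to derive Tm. Three experiments in duplicate.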

[8] = target: T1, Adenosine receptor A1 (Homo sapiens); test: Binding affinity to human adenosine A1 receptor expressed in Flp-In-CHO cell membranes assessed as [3H]DPCPX binding level at 10 uM incubated for 1 hr followed by washing by liquid scintillation counting based equilibrium radioligand binding assay; details: Cell membrane
In short: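 Membranes from A1AR-FlpInCHO cells were pre-incubated with 10 µM ligand in PBS with 1 unit ADA for 1 h at 37°C. They were then washed 3× with PBS, with 1 h at 37°C between washes, and resuspended in HME buffer. [3H]DPCPX at 0.1–12 nM was bound for 1 h at 37°C, filtered and β-counted. Nonspecific binding was defined with 1 µM SLV320. Results are expressed as % of buffer-pretreated Bmax, from three experiments in duplicate.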

[9] = target: T1, Adenosine receptor A1 (Homo sapiens); details: Sf9, Cell membrane, filed as agonist, dose 10.0 µM, time 30.0 min
[10] = target: T1, Adenosine receptor A1 (Homo sapiens); test: Binding affinity to human adenosine A1 receptor expressed in Flp-In-CHO cell membranes assessed as basal [35S]GTP-gamma-S incorporation level at 10 uM incubated for 40 mins followed by washing by liquid scintillation counting; details: Cell membrane
In short: (§2)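 Membranes were pretreated with 10 µM ligand and washed as for the [3H]DPCPX assay. […] 300 pM [35S]GTPγS was then added for 40 min at 20°C, followed by filtration and counting. Values are normalised to NECA-stimulated vehicle-pretreated membranes.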

[11] = target: T1, Adenosine receptor A1 (Homo sapiens); test: Binding affinity to human adenosine A1 receptor expressed in NECA-pre-treated Flp-In-CHO cell membranes assessed as [35S]GTP-gamma-S incorporation level at 10 uM incubated for 40 mins followed by washing by liquid scintillation counting; details: Cell membrane; in short: as §2

## OC[C@H]1O[C@@H](n2cnc3c(NCCCCCCCCCCN=C=S)ncnc32)[C@H](O)[C@@H]1O
Flp-In-CHO [1]
  Activity: inactive
[2]
  Activity: Active
Adenosine receptor A1 [3]
  EC50: 79.4 nM

## O=C(NCCNc1ncnc2c1ncn2[C@@H]1O[C@H](CO)[C@@H](O)[C@H]1O)C1=CC2C=CC1CC2 (stereo partly drawn)
Flp-In-CHO [1]
  Activity: inactive

## OC[C@H]1O[C@@H](n2cnc3c(Nc4ccc(CN=C=S)cc4)ncnc32)[C@H](O)[C@@H]1O
Flp-In-CHO [1]
  Activity: inactive
Adenosine receptor A2a
  EC50: 646 nM
Adenosine receptor A1 [4]
  EC50: 269 nM
Adenosine receptor A3
  EC50: 347 nM
[2]
  Activity: Active
[5]
  Activity: Active
Adenosine receptor A2b
  EC50: 708 nM
Flp-In-CHO [6]
  Activity: inactive
[7]
  Tm: 42.7 °C
Adenosine receptor A1 [3]
  EC50: 20 nM

## OC[C@H]1O[C@@H](n2cnc3c(NCCN=C=S)ncnc32)[C@H](O)[C@@H]1O
Flp-In-CHO [1]
  Activity: inactive
Adenosine receptor A1 [3]
  EC50: 158 nM

## CCNC(=O)[C@H]1O[C@@H](n2cnc3c(N)ncnc32)[C@H](O)[C@@H]1O
Flp-In-CHO [1]
  Activity: inactive
[8]
  Activity: 108%
[2]
  Activity: Active
[9]
  ΔTm: 4 °C
[10]
  Activity: 57%
[11]
  Activity: 99%
Flp-In-CHO [6]
  Activity: inactive
[7]
  Tm: 38.7 °C

## O=C(NCCCCCCCCCCNc1ncnc2c1ncn2[C@@H]1O[C@H](CO)[C@@H](O)[C@H]1O)C1=CC2C=CC1CC2 (stereo partly drawn)
Flp-In-CHO [1]
  Activity: inactive
Adenosine receptor A1 [3]
  EC50: 25.1 nM

## OC[C@H]1O[C@@H](n2cnc3c(NCCCCCCCCCCNC(=S)Nc4ccc(N=C=S)cc4)ncnc32)[C@H](O)[C@@H]1O
Flp-In-CHO [1]
  Activity: inactive

## OC[C@H]1O[C@@H](n2cnc3c(NCCCCCCN=C=S)ncnc32)[C@H](O)[C@@H]1O
Flp-In-CHO [1]
  Activity: inactive

## O=C(NCCCCCCNc1ncnc2c1ncn2[C@@H]1O[C@H](CO)[C@@H](O)[C@H]1O)c1ccc(S(=O)(=O)F)cc1
Flp-In-CHO [1]
  Activity: inactive

## O=C(NCCCCCCNc1ncnc2c1ncn2[C@@H]1O[C@H](CO)[C@@H](O)[C@H]1O)C1=CC2C=CC1CC2 (stereo partly drawn)
Flp-In-CHO [1]
  Activity: inactive
Adenosine receptor A1 [3]
  EC50: 15.8 nM

## OC[C@H]1O[C@@H](n2cnc3c(Nc4ccc(CNC(=S)Nc5ccc(N=C=S)cc5)cc4)ncnc32)[C@H](O)[C@@H]1O
Flp-In-CHO [1]
  Activity: inactive
Adenosine receptor A2a
  EC50: 67.6 nM
Adenosine receptor A1 [4]
  EC50: 55 nM
Adenosine receptor A3
  EC50: 44.7 nM
[8]; filed as agonist
  Activity: 8%
[2]
  Activity: Active
[5]
  Activity: Active
[10]
  Activity: 124%
[11]; filed as agonist
  Activity: Active
Adenosine receptor A2b
  EC50: 224 nM
Flp-In-CHO [6]
  Activity: inactive
[7]
  Tm: 46.6 °C
Adenosine receptor A1 [3]
  EC50: 1.58 nM

## O[C@H]1CC[C@H](Nc2nc(-c3ccccc3)nc3[nH]ccc23)CC1
[11]; filed as agonist
  Activity: 37%

## CCCn1c(=O)c2nc(C3CCCC3)[nH]c2n(CCCOC(=O)c2ccc(S(=O)(=O)F)cc2)c1=O
[8]; filed as agonist
  Activity: 2%
[10]; filed as agonist
  Activity: 37%
[11]; filed as agonist
  Activity: 32%

## O=C(NCc1ccc(Nc2ncnc3c2ncn3[C@@H]2O[C@H](CO)[C@@H](O)[C@H]2O)cc1)C1=CC2C=CC1CC2 (stereo partly drawn)
Flp-In-CHO [1]
  Activity: inactive
[2]
  Activity: Active
Adenosine receptor A1 [3]
  EC50: 1.58 nM

## O=C(NCc1ccc(Nc2ncnc3c2ncn3[C@@H]2O[C@H](CO)[C@@H](O)[C@H]2O)cc1)c1ccc(S(=O)(=O)F)cc1
Flp-In-CHO [1]
  Activity: inactive
Adenosine receptor A1 [4]
  EC50: 0.912 nM
Adenosine receptor A3
  EC50: 135 nM
[8]; filed as agonist
  Activity: 16%
[2]
  Activity: Active
[5]
  Activity: Active
[10]
  Activity: 134%
[11]; filed as agonist
  Activity: Active
Adenosine receptor A2b
  EC50: 117 nM
Flp-In-CHO [6]
  Activity: inactive
[7]
  Tm: 46.7 °C
Adenosine receptor A1 [3]
  EC50: 1 nM

## OC[C@H]1O[C@@H](n2cnc3c(NCCCCCCNC(=S)Nc4ccc(N=C=S)cc4)ncnc32)[C@H](O)[C@@H]1O
Flp-In-CHO [1]
  Activity: inactive

## O=C(NCCCCCCCCCCNc1ncnc2c1ncn2[C@@H]1O[C@H](CO)[C@@H](O)[C@H]1O)c1ccc(S(=O)(=O)F)cc1
Flp-In-CHO [1]
  Activity: inactive

## OC[C@H]1O[C@@H](n2cnc3c(NCCNC(=S)Nc4ccc(N=C=S)cc4)ncnc32)[C@H](O)[C@@H]1O
Flp-In-CHO [1]
  Activity: inactive
[5]
  Activity: Active
Adenosine receptor A1 [3]
  EC50: 3.16 nM
